According to ChEMBL document CHEMBL1275441, “Effect of impaired renal function on the pharmacokinetics of tomopenem (RO4908463/CS-023), a novel carbapenem” (Antimicrob Agents Chemother, 2008):

Columns and labels:
[1] = Renal clearance in human with creatinine clearance of 30-49 ml/min at 1500 mg, iv administered as single dose after 24 hrs; assay type: ADME, organism-based, Kidney; conditions: in vivo, read-out: CL_renal (converted)
Method in brief: (§1)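 After a single 1,500 mg i.v. infusion over 60 min, urine was collected 0–6, 6–12 and 12–24 h post-dose, with volume and pH recorded. Aliquots were mixed 1:1 with 0.5 M MOPS, protected from light and frozen at −70°C. Parent and metabolite were assayed by a validated method. CLR = Ae24/plasma AUC24. n = 8 per group, mean ± SD.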

[2] = Volume of distribution at steady state in human with creatinine clearance of 50-79 ml/min at 1500 mg, iv administered as single dose measured after 60 mins; assay type: ADME, organism-based; conditions: in vivo, read-out: Vdss
Method in brief: (§2)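 Eight subjects per CL_CR group (Cockcroft-Gault) received 1,500 mg i.v. over 60 min. Plasma was sampled predose and from 1 to 48 h, mixed with equal-volume 0.5 M MOPS pH 6.0, frozen at −70°C light-protected, and assayed by a validated method. Parameters were derived noncompartmentally from actual times, with T_max taken from raw data as a median and CL/V_ss as means ± SD.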

[3] = Total clearance in human with creatinine clearance of 50-79 ml/min at 1500 mg, iv administered as single dose measured after 60 mins; assay type: ADME, organism-based; conditions: in vivo; method in brief: as §2
[4] = Tmax in human with creatinine clearance of =< 30 ml/min at 1500 mg, iv administered as single dose; assay type: ADME, organism-based; conditions: in vivo; method in brief: as §2
[5] = Cmax in human with creatinine clearance of 30-49 ml/min at 1500 mg, iv administered as single dose measured after 60 mins; assay type: ADME, organism-based; set-up: dose 1500 mg, route intravenous; conditions: in vivo
Method in brief: (§3)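 Single 1,500 mg i.v. infusion over 60 min, eight subjects per renal-function group (creatinine clearance by Cockcroft-Gault at screening). Blood was sampled predose and at 1–48 h, and the plasma was stabilized 1:1 with 0.5 M MOPS pH 6.0, kept from light and frozen at −70°C. Parent and metabolite were measured by a validated bioanalytical method. Noncompartmental analysis: t1/2 = ln2/λz from ≥3 terminal points, Cmax/Tmax from raw data, ratio = AUC∞ metabolite/parent.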

[6] = Renal clearance in human with creatinine clearance of 50-79 ml/min at 1500 mg, iv administered as single dose after 24 hrs; assay type: ADME, organism-based, Kidney; conditions: in vivo, read-out: CL_renal (converted)
Method in brief: (§4)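 Single 1,500 mg i.v. infusion over 60 min, with 8 subjects per renal-function group (CL_CR by Cockcroft-Gault at screening). Urine was collected at 0–6, 6–12 and 12–24 h, volume and pH recorded, and aliquots mixed 1:1 with 0.5 M MOPS. Samples were frozen at −70°C, protected from light, and assayed by a validated method. CL_R = A_e24/AUC₂₄.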

[7] = Apparent half-life in human with creatinine clearance of => 80 ml/min at 1500 mg, iv administered as single dose; assay type: ADME, organism-based; conditions: in vivo; method in brief: as §3
Homo sapiens [8] = experiment: Drug metabolism in human with creatinine clearance of 30-49 ml/min assessed as RO4957463 apparent half life at 1500 mg, iv administered as single dose; assay type: ADME, organism-based; conditions: in vivo; method in brief: as §3
Homo sapiens [9] = experiment: Drug metabolism in human with creatinine clearance of =< 30 ml/min assessed as RO4957463 Tmax at 1500 mg, iv administered as single dose; assay type: ADME, organism-based; conditions: in vivo; method in brief: as §3
Homo sapiens [10] = experiment: Drug metabolism in human with creatinine clearance of 30-49 ml/min assessed as RO4957463 Cmax at 1500 mg, iv administered as single dose measured after 60 mins; assay type: ADME, organism-based; set-up: dose 1500 mg, route intravenous; conditions: in vivo, 1 h; method in brief: as §3
[11] = Total clearance in human with creatinine clearance of 30-49 ml/min at 1500 mg, iv administered as single dose measured after 60 mins; assay type: ADME, organism-based; conditions: in vivo; method in brief: as §2
[12] = Cmax in human with creatinine clearance of => 80 ml/min at 1500 mg, iv administered as single dose measured after 60 mins; assay type: ADME, organism-based; set-up: dose 1500 mg, route intravenous; conditions: in vivo; method in brief: as §3
Homo sapiens [13] = experiment: Ratio of RO4957463 AUC (infinity) to compound AUC (infinity) in human with creatinine clearance of => 80 ml/min at 1500 mg, iv administered as single dose measured after 60 mins; assay type: ADME, organism-based; conditions: in vivo, 1 h; method in brief: as §3
[14] = Total clearance in healthy human at 700 mg, iv administered as single dose; assay type: ADME, organism-based; conditions: in vivo
[15] = Dose normalized excretion in human with creatinine clearance of 50-79 ml/min at 1500 mg, iv administered as single dose after 24 hrs; assay type: ADME, organism-based; conditions: in vivo, read-out: Activity; method in brief: as §1
[16] = Tmax in human with creatinine clearance of 30-49 ml/min at 1500 mg, iv administered as single dose; assay type: ADME, organism-based; conditions: in vivo; method in brief: as §2
[17] = AUC (infinity) in human with creatinine clearance of =< 30 ml/min at 1500 mg, iv administered as single dose measured after 60 mins; assay type: ADME, organism-based; set-up: dose 1500 mg, time infinity, route intravenous; conditions: plasma; method in brief: as §3
Homo sapiens [18] = experiment: Ratio of RO4957463 AUC (infinity) to compound AUC (infinity) in human with creatinine clearance of 50-79 ml/min at 1500 mg, iv administered as single dose measured after 60 mins; assay type: ADME, organism-based; conditions: in vivo, 1 h; method in brief: as §3
Homo sapiens [19] = experiment: Drug metabolism in human with creatinine clearance of 50-79 ml/min assessed as RO4957463 apparent half life at 1500 mg, iv administered as single dose; assay type: ADME, organism-based; conditions: in vivo; method in brief: as §3
[20] = Renal clearance in human with creatinine clearance of =< 30 ml/min at 1500 mg, iv administered as single dose after 24 hrs; assay type: ADME, organism-based, Kidney; conditions: in vivo, read-out: CL_renal (converted); method in brief: as §4
Homo sapiens [21] = experiment: Drug metabolism in human with creatinine clearance of => 80 ml/min assessed as RO4957463 apparent half life at 1500 mg, iv administered as single dose; assay type: ADME, organism-based; conditions: in vivo; method in brief: as §3
[22] = Renal clearance in human with creatinine clearance of => 80 ml/min at 1500 mg, iv administered as single dose after 24 hrs; assay type: ADME, organism-based, Kidney; conditions: in vivo, read-out: CL_renal (converted); method in brief: as §4
Homo sapiens [23] = experiment: Drug metabolism in human with creatinine clearance of 50-79 ml/min assessed as RO4957463 Tmax at 1500 mg, iv administered as single dose measured after 60 mins; assay type: ADME, organism-based; conditions: in vivo, 1 h; method in brief: as §3
Homo sapiens [24] = experiment: Drug metabolism in human with creatinine clearance of 50-79 ml/min assessed as RO4957463 Cmax at 1500 mg, iv administered as single dose measured after 60 mins; assay type: ADME, organism-based; set-up: dose 1500 mg, route intravenous; conditions: in vivo, 1 h; method in brief: as §3
[25] = Total clearance in human with creatinine clearance of => 80 ml/min at 1500 mg, iv administered as single dose measured after 60 mins; assay type: ADME, organism-based; conditions: in vivo; method in brief: as §2

CL renal at 24 h [1]: 33 mL/min | Vd [2]: 16.2 L | clearance [3]: 84.7 mL/min | Tmax [4]: 1.02 h | Cmax [5]: 100 µg/mL | CL renal at 24 h [6]: 61.3 mL/min | half-life [7]: 134 min | t1/2 (Homo sapiens [8]): 8.32 h | Tmax (Homo sapiens [9]): 13.5 h | Cmax (Homo sapiens [10]): 5.24 µg/mL | clearance [11]: 51 mL/min | Cmax [12]: 81.4 µg/mL | Ratio (Homo sapiens [13]): 0.1 | clearance [14]: 135 mL/min | dose excreted at 24 h [15]: 72.6% | Tmax [16]: 1 h | AUC(0-inf) [17]: 1040 µg·h/mL | Ratio (Homo sapiens [18]): 0.12 | t1/2 (Homo sapiens [19]): 5.02 h | CL renal at 24 h [20]: 9.83 mL/min | t1/2 (Homo sapiens [21]): 2.98 h | CL renal at 24 h [22]: 77.2 mL/min | Tmax (Homo sapiens [23]): 1 h | Cmax (Homo sapiens [24]): 4.31 µg/mL | clearance [25]: 135 mL/min
Structure (SMILES): C[C@@H](O)[C@H]1C(=O)N2C(C(=O)O)=C(S[C@H]3C[C@@H](C(=O)N4CC[C@H](NC(=O)CNC(=N)N)C4)N(C)C3)[C@H](C)[C@H]12 [TOMOPENEM]
